From PubChem BioAssay
Only some compounds are listed: those with a hit (about 2.3% of all), similar ones and a draw of the others.
SUMO1 PPI mod = alters human SUMO1 binding to SIM partners. SUMO1 binding to a labelled peptide, TR-FRET, 1 h. hit rate 0.33% among 360,000. P63165. inhibition, % at 20 µM; in the data active = inhibition above about 37%
MT1-MMP act inh = blocks activation of human MT1-MMP; P50281; HT1080 RFP-PRO-GFP cells, GFP/RFP ratio fluorescence, overnight; percent of plate control window, DMSO zero; GFP/RFP ratio change, % at 20 µM; hit rate 0.061% among 360,000;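 active = GFP/RFP ratio change of at least 30% with cell ATP level not reduced by more than half and red fluorescence within 50% of control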
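Material – HT1080 RFP-PRO-GFP cells · Control set – DMSO wells and RFP-L50D-GFP cells · Incubation – overnight cell settling, then overnight compound exposure, 37 °C, 5% CO2 · Compound dosing – single-point 20 µM compound, 1% DMSO · Read-out – GFP/RFP fluorescence ratio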
CSN inh = CSN deneddylation inhibition. Q92905. inhibition, % at 12.5 µM. hit rate 0.38% among 360,000. Purified CSN, SCF-Nedd8-OG deneddylation, fluorescence polarization;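 active = pattern-corrected inhibition above about 35%, with an unprinted fluorescence ratio check between 0.5 and 1.5, limit read from the data, passing the limit was not always enough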
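Schedule: reaction 90 min, room temperature / Assay system: HEK293T-derived human Csn5 enzyme / Input: Csn5 at 0.24 nM final / Measure: inhibition of Csn5 cleavage, % / Control set: substrate-only high control, full reaction low control / Technique: fluorescence polarization of the substrate / Buffer or medium: Tris/NaCl/DTT buffer, pH 7.5 / Reagent: SCFSkp2-Nedd8OG substrate at 10 nM final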
SKN-1 block = blocks SKN-1 activity in C. elegans | inhibition, % at 21.8 µM | hit rate 0.49% among 360,000 | C. elegans VP596 Pgst-4::GFP/RFP ratio, acrylamide-induced, 24 h;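 active = interference check ratio from 0.5 to 1.5 plus GFP to RFP signal ratio inhibition reaching or exceeding a fixed threshold, cut at about 30% in these data, passing the limit was not always enough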
DNMT1 block = inhibitors of human DNMT1. P26358. DNMT1 molecular beacon, Hinp1I cleavage, fluorescence. inhibition (reported as % activation of signal), % at 10 µM. hit rate 0.83% among 360,000. AID 588458; in the data active = inhibition above about 50%
Rpn11 block = Rpn11 (human) deubiquitinase inhibition. O00487. human 26S proteasome, Ub4-pepOG fluorescence polarization; 20S core pre-blocked with epoxomicin. inhibition, % at 20 µM. hit rate 0.59% among 360,000. AID 588493;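 active = inhibition at 20 µM, scaled to each plate's controls, above about 33%, limit read from the data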
Rpn11 confirm = confirmation of human proteasome Rpn11 inhibitors. shares compounds with Rpn11 block. purified human 26S proteasome, Ub4-pepOG fluorescence polarization; proteasome pretreated with epoxomicin. inhibition, % at 20 µM. hit rate 29% among 1,900
MMP-2 inh = blocks human MMP-2, flagging nonselective RPN11 hits. recombinant MMP-2, FRET peptide cleavage fluorescence. shares compounds with Rpn11 block. inhibition, % at 20 µM. hit rate 4% among 1,900;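 note: human MMP-2 activated beforehand with APMA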
Target sequence (P08253 whole entry, looked up): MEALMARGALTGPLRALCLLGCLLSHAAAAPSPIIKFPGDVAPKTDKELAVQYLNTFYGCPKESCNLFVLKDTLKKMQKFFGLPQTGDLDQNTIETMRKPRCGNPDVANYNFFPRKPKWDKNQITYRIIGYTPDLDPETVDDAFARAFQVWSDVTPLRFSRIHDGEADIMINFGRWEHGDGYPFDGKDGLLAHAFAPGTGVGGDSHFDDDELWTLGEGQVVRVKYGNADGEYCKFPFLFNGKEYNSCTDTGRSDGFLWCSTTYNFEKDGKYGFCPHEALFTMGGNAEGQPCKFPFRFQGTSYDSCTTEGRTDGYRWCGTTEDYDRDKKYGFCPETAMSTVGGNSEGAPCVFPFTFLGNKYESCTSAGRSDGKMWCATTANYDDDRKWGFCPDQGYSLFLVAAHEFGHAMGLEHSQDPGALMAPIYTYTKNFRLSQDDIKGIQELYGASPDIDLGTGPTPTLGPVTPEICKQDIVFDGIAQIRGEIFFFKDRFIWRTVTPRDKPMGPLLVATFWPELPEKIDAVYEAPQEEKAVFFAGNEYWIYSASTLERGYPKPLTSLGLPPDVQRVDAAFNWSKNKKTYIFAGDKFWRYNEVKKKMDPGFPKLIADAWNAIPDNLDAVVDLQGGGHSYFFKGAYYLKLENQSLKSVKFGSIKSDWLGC
Thrombin FP = thrombin (bovine) inhibition counter-screen; shares compounds with Rpn11 block; bovine thrombin cleavage of Ub4-pepOG, fluorescence polarization; inhibition, % at 20 µM; hit rate 13% among 1,900; AID 602333;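 active = mean inhibition at least 40% at 20 µM, or signal 3 deviations below plate average, so some actives read negative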
Numbers stand for hits. Cut-off read from the data, not from the text of the source, unless noted: active = inhibition above about 40%; inactive = the rest.

Screening CC(=O)Nc1cc(-c2cccc(NS(C)(=O)=O)c2)cn2c(-c3ccc(F)c(Cl)c3)cnc12 returned SUMO1 PPI mod inactive, MT1-MMP act inh inactive, CSN inh inactive, SKN-1 block inactive, DNMT1 block inactive and Rpn11 block inactive.
For C#CCN1C(=O)S/C(=C/c2cc(C)n(CC)c2C)C1=O the results were SUMO1 PPI mod inactive, MT1-MMP act inh inactive, CSN inh inactive, SKN-1 block inactive, DNMT1 block inactive and Rpn11 block inactive.
COc1ccc(CCNC(=O)C(F)(F)F)cc1S(N)(=O)=O was read as SUMO1 PPI mod inactive, MT1-MMP act inh inactive, CSN inh inactive and SKN-1 block inactive.
For CCOc1ccc(C(=O)CCC(=O)N2CCN(c3ncccn3)CC2)cc1 the results were SUMO1 PPI mod inactive, MT1-MMP act inh inactive, CSN inh inactive, SKN-1 block inactive, DNMT1 block inactive, Rpn11 block 43, Rpn11 confirm 43, MMP-2 inh inactive and Thrombin FP inactive.
`CCCNC(=O)C1(C)CCN(C(=O)c2ccc(C)c(F)c2)C1` (stereo not drawn) gave SUMO1 PPI mod inactive, MT1-MMP act inh inactive, CSN inh inactive, SKN-1 block inactive, DNMT1 block inactive and Rpn11 block inactive.
Screening N#Cc1c(-c2ccco2)cc(-c2ccc(F)cc2)nc1N returned SUMO1 PPI mod inactive, MT1-MMP act inh inactive, CSN inh inactive, SKN-1 block inactive, DNMT1 block inactive, Rpn11 block 73, Rpn11 confirm 50, MMP-2 inh inactive and Thrombin FP inactive.
`COc1ccccc1-c1cc(C(=O)Nc2cc(C)nn2-c2ccccc2)no1` gave SUMO1 PPI mod inactive, MT1-MMP act inh inactive, CSN inh inactive, SKN-1 block inactive, DNMT1 block inactive, Rpn11 block 59, Rpn11 confirm 65, MMP-2 inh inactive and Thrombin FP inactive.
For CCOC(=O)/C(=C/C=C1\Sc2cc(OCC)c(OCC)cc2N1CC)C(C)=O the results were SUMO1 PPI mod inactive, MT1-MMP act inh inactive, CSN inh inactive, SKN-1 block inactive and DNMT1 block inactive.
O=C(N/N=C/c1cn(-c2ccccc2)nc1-c1ccc2c(c1)OCCO2)c1ccncc1 was read as SUMO1 PPI mod inactive, MT1-MMP act inh inactive, CSN inh inactive, SKN-1 block inactive, DNMT1 block inactive, Rpn11 block 82.4, Rpn11 confirm inactive, MMP-2 inh inactive and Thrombin FP inactive.
`C=CCn1c2ccccc2c2nnc(SCC(N)=O)nc21` gave SUMO1 PPI mod inactive, MT1-MMP act inh inactive, CSN inh inactive, SKN-1 block inactive, DNMT1 block inactive, Rpn11 block 45.2, Rpn11 confirm inactive, MMP-2 inh inactive and Thrombin FP inactive.
For O=c1cccc(-c2ccc3ccccc3c2)o1 the results were SUMO1 PPI mod inactive, MT1-MMP act inh inactive, CSN inh inactive and SKN-1 block inactive.
For O=C(CCC(=O)c1cccs1)OCC(=O)N1CCN(C(=O)c2ccco2)CC1 the results were SUMO1 PPI mod inactive, MT1-MMP act inh inactive, CSN inh inactive, SKN-1 block inactive, DNMT1 block inactive, Rpn11 block 33, Rpn11 confirm inactive, MMP-2 inh inactive and Thrombin FP inactive.
For COc1ccc(-c2[nH]c(-c3ccc(C)cc3)nc2SCC(=O)Nc2nccs2)cc1 the results were SUMO1 PPI mod inactive, MT1-MMP act inh inactive, CSN inh inactive, SKN-1 block inactive, DNMT1 block inactive, Rpn11 block 84, Rpn11 confirm inactive, MMP-2 inh inactive and Thrombin FP inactive.
Clc1ccc(Br)cc1-c1nc(-c2ccncc2)no1 was read as SUMO1 PPI mod inactive, MT1-MMP act inh inactive, CSN inh inactive, SKN-1 block inactive, DNMT1 block inactive, Rpn11 block 87.5, Rpn11 confirm inactive, MMP-2 inh inactive and Thrombin FP inactive.
O=C(Nn1cnnc1)c1ccc(Br)s1 was read as SUMO1 PPI mod inactive, MT1-MMP act inh inactive, CSN inh inactive, SKN-1 block inactive, DNMT1 block inactive, Rpn11 block 51.2, Rpn11 confirm inactive, MMP-2 inh inactive and Thrombin FP inactive.
`CCC1CCCCN1CCCNS(=O)(=O)c1ccc2c(c1)oc(=O)n2C` (stereo not drawn) gave SUMO1 PPI mod inactive, MT1-MMP act inh inactive, CSN inh inactive, SKN-1 block inactive, DNMT1 block inactive, Rpn11 block 68, Rpn11 confirm inactive, MMP-2 inh inactive and Thrombin FP inactive.
Screening NC(Cc1ccc(Cl)cc1)c1csc(NC(=O)NCC2CCCCC2)n1 (stereo not drawn) returned SUMO1 PPI mod inactive, MT1-MMP act inh inactive, CSN inh inactive, SKN-1 block inactive, DNMT1 block inactive and Rpn11 block inactive.
For Fc1ccccc1-c1nc(-c2ccccc2)no1 the results were SUMO1 PPI mod inactive, MT1-MMP act inh inactive, CSN inh inactive, SKN-1 block inactive, DNMT1 block inactive, Rpn11 block 46, Rpn11 confirm inactive, MMP-2 inh inactive and Thrombin FP inactive.
Screening COc1ccc2[nH]c(=O)c(C(=O)O)cc2c1 returned SUMO1 PPI mod inactive, MT1-MMP act inh inactive, CSN inh inactive, SKN-1 block inactive, DNMT1 block inactive and Rpn11 block inactive.
`CCCc1nc2c(C)cc(Br)cn2c1Cc1ccccc1C(F)(F)F` gave SUMO1 PPI mod inactive, MT1-MMP act inh inactive, CSN inh inactive, SKN-1 block inactive, DNMT1 block inactive and Rpn11 block inactive.
Screening CCOC(=O)c1ccc(NC(=O)CCC(=O)NCc2ccco2)cc1 returned SUMO1 PPI mod inactive, MT1-MMP act inh inactive, CSN inh inactive, SKN-1 block inactive, DNMT1 block inactive and Rpn11 block inactive.
COc1ccc(NC(=O)c2cc(OC)c(OC)cc2OC)c(S(=O)(=O)N2CCOCC2)c1 was read as SUMO1 PPI mod inactive, MT1-MMP act inh inactive, CSN inh inactive, SKN-1 block inactive, DNMT1 block inactive, Rpn11 block 161, Rpn11 confirm inactive, MMP-2 inh inactive and Thrombin FP inactive.
For COc1cc(/C=C2\CC/C(=C\c3cc(OC)c(O)c(OC)c3)C2=O)cc(OC)c1O the results were SUMO1 PPI mod inactive, MT1-MMP act inh inactive, CSN inh inactive, SKN-1 block inactive, DNMT1 block inactive, Rpn11 block 112, Rpn11 confirm 89, MMP-2 inh inactive and Thrombin FP 81.
